High-throughput results as filed in PubChem BioAssay.
An excerpt weighted towards active compounds, which were near 2.9% of everything screened.
HTR1E agonist: 5-HT1E (human) receptor agonism; P28566; CHO 5-HT1E Ga15 NFAT-bla reporter, FRET; 0% DMSO wells, 100% control agonist wells; activation, % at 6 µM; hit rate 0.69% among 65,000; AID 574;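 active = activation above a set limit, the screen-wide mean activation plus 3 SD, cut at about 8.5% in these data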
S1P3 agonist: activates the human S1P3 receptor | AID 373 | hit rate 0.1% among 60,000 | Q99500 | activation, % at 4.5 µM | S1P3 NFAT-BLA reporter cells, agonism, FRET ratio; relative to 1 µM S1P, basal subtracted;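 active = activation above the screen-wide mean plus 3 SD, cut at about 4.5% in these data, passing the limit was not always enough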
Target sequence (Q99500 whole entry, looked up): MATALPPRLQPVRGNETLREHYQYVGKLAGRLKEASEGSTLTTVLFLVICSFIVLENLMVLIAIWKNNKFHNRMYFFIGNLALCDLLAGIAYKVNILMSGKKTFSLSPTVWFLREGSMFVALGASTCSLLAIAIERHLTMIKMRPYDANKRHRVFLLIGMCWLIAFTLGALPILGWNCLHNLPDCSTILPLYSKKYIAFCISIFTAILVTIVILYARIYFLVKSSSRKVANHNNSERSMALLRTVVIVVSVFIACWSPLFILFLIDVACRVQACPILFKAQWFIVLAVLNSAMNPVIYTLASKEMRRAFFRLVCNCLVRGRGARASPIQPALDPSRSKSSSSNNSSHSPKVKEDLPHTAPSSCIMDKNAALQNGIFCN
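Assay system: stable CHO line with human S1P3, Gα16, NFAT-BLA reporter; Detection: FRET β-lactamase substrate fluorescence, excitation 405 nm, 460/535 nm emission ratio, background-subtracted; Read-out: percent activation versus median 1 µM S1P response, basal-subtracted, per plate; Incubation: cells plated overnight, compound 4 h 37 °C, substrate 2 h RT.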
5HT1a ag: agonists of human 5-HT1a serotonin receptor; AID 567; CHO 5-HT1a Ga15 NFAT-bla reporter, FRET ratio; 0% basal, 100% maximal reference agonist; P08908; activation, % at 10 µM; hit rate 0.56% among 65,000;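 active = activation above the screen-wide mean activation plus 3 SD, cut at about 19% in these data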
5HT1E antag: antagonists of human 5-HT1E serotonin receptor | inhibition, % at 6 µM | CHO 5-HT1E Ga15 NFAT-bla reporter, FRET, antagonist | hit rate 0.99% among 65,000;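 active = inhibition above a set limit, the mean inhibition across every tested compound plus 3 SD, cut at about 29% in these data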;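 also: signal is the 460 over 535 nm emission ratio of beta-lactamase substrate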
S1P1 ag-PAM: S1P1 (human) agonism or agonism potentiation | P21453 | S1P1 CRE-bla cells, forskolin, beta-lactamase FRET, potentiator mode; S1P1 agonist co-added at EC20, 2 nM; 100% = saturating reference agonist, 0% = basal | activation, % at 9.5 µM | hit rate 0.57% among 56,000;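 active = activation above a cutoff set at the mean activation of all tested compounds plus 3 SD, cut at about 54% in these data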;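 also: forskolin at 4 µM as EC80 and the EC20 agonist is SEW2871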
5HT1a antag: 5-HT1a (human) receptor antagonism. hit rate 0.68% among 62,000. CHO 5-HT1a Ga15 NFAT-bla reporter, antagonist mode. inhibition, % at 10 µM;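 active = inhibition above the mean of all tested compounds plus 3 SD, cut at about 43% in these data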;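 also: receptor stimulated by 5-CT agonist at 100 nM near EC80; beta-lactamase reporter measured by ratiometric fluorescence of a cleavable substrate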
Hits are given with their value; – = inactive; · = no result given.

SMILES	HTR1E agonist	S1P3 agonist	5HT1a ag	5HT1E antag	S1P1 ag-PAM	5HT1a antag
CCOC(=O)CSc1cccc2cccnc12	–	–	–	40	–	–
Cn1c(=O)c2c(-c3ccccc3)n(C3CCCCC3)cc2n(C)c1=O	–	13	–	–	–	–
CC1(C)NC(=O)NC2(C)NC(=O)NC(C)(C)C12 (stereo not drawn)	–	–	–	–	–	–
C=CCN=C(NC#N)SCc1ccccc1Cl	–	–	–	–	–	–
COc1ccc(-c2nnc3n2N=C(c2ccccc2)CS3)cc1OC	–	–	–	–	–	–
Cc1cccc(NC(=O)CSc2ncnc3c2oc2ccccc23)c1	–	–	–	–	–	–
O=C(CSc1nnc(-c2ccccc2Br)o1)N1CCc2ccccc2C1	–	–	–	–	–	–
Cc1ccc(-c2nnn(CC(=O)N(Cc3cccs3)C(C(=O)NC3CCCC3)c3ccco3)n2)o1 (stereo not drawn)	–	–	–	–	–	–
Cc1nc(NCCNC(=O)c2ccco2)c2c(C)c(C)sc2n1	–	–	–	31.7	–	–
Cc1ccc(-c2nc3nc4ccccc4nc3n2Cc2ccco2)cc1	–	–	–	–	–	50
N#CCCSc1ccccc1NC(=O)c1ccc(S(=O)(=O)N2CCCC2)cc1	–	–	–	–	–	–
COc1ccc(-c2cn3c(C)c(C(=O)N4CCCc5ccccc54)sc3n2)cc1	–	–	–	–	70.5	–
CC(C)Cc1nc2oc3c(NCC4CCCO4)ncnc3c2c2c1CCC2 (stereo not drawn)	–	–	–	–	–	–
COc1cccc(C(=O)N2CCN(Cc3ccco3)CC2)c1OC	–	–	–	–	–	–
Cc1ccccc1NC(=O)C(C#N)Cc1cccnc1 (stereo not drawn)	–	–	–	–	–	–
Cc1ccc(N2CCCCn3c2nc2c3c(=O)n(CC(=O)O)c(=O)n2C)cc1	–	–	–	–	–	–
c1ccc(-c2csc3ncn4cnnc4c23)cc1	–	–	–	31.7	–	–
CC(=O)Nc1nc(C)nc(-c2ccccc2)c1C(C)=O	–	–	–	–	–	–
Cc1cc(C)c2c(=O)n(-c3ccccc3)[nH]c2n1	13	–	–	–	–	–
CC(=O)NC(Cc1ccccc1C)C(=O)NC1CCN(c2c3c(nc4ncnn24)CCC3)CC1 (stereo not drawn)	–	–	–	–	–	–
COc1cccc2c1C(=O)c1c(O)c3c(c(O)c1C2=O)C[C@@](O)(C(C)=O)C[C@@H]3O[C@H]1C[C@H](N)[C@H](O)[C@H](C)O1	–	–	–	57	–	·
Cc1cc(NC(=O)CSc2nc(-c3ccco3)cc(C(F)(F)F)n2)no1	–	–	–	67.7	–	59.1
Oc1c(CN2CCCCC2)cc(COCc2ccccc2)c2cccnc12	–	–	–	48.0	–	–
Oc1ccc(CNc2ccccc2F)c2cccnc12	–	–	–	–	–	–
COCC(=O)N(C)c1nnc(-c2cnc(C)cn2)s1	–	–	–	–	–	–
SMILES	HTR1E agonist	S1P3 agonist	5HT1a ag	5HT1E antag	S1P1 ag-PAM	5HT1a antag
Cc1cc(C(F)(F)F)nc(Nc2nc(C)c3ccccc3n2)n1	–	–	–	–	–	–
CSc1ccccc1NS(=O)(=O)c1ccc2c(c1)OCCO2	–	–	–	–	–	–
Cc1nc(=O)c(-c2ccccc2)c(C)n1-c1ccc(O)c(C(=O)O)c1	–	–	22	–	·	–
CCCc1nnc(SCc2ccc(OC)cc2)n1N	–	–	–	–	–	–
Nc1c(C(=O)NCCN2CCOCC2)c2nc3ccccc3nc2n1-c1ccc2c(c1)OCO2	–	–	–	–	–	–
CCOC(=O)c1[nH]c(C)c(C(=O)N2CCc3ccccc32)c1C	–	–	–	77	–	51
c1cncc(-c2nc3cc(Cc4ccc5oc(-c6cccnc6)nc5c4)ccc3o2)c1	–	–	–	–	–	–
Cn1ncc(N)c1C(=O)Nc1cccc(C(F)(F)F)c1	–	–	44.9	–	–	–
O=S(=O)(c1cccc(Cl)c1)N1CCCC1	131	·	–	–	·	–
Cc1ccc(-c2cc(C(F)F)nc(NCC3CCCO3)n2)cc1 (stereo not drawn)	–	·	–	–	·	–
CC(=O)c1cccc(NC(=O)c2nccnc2C(=O)O)c1	–	–	109.1	–	–	–
COc1cccc(OCCn2c(C)c(/C=N/n3cnnc3)c3ccccc32)c1	–	–	–	42.8	–	–
CCCCn1c(N)c(N(CCOC)C(=O)CSc2nc3ccc(C)cc3[nH]2)c(=O)[nH]c1=O	–	·	–	–	·	–
CN(c1cc(=O)n2ccccc2n1)C1CCCCC1	–	–	29.6	–	–	–
CC(=O)C(C(C)=O)C(NC(=O)c1cccnc1)(C(F)(F)F)C(F)(F)F	–	–	–	–	–	–
CCOc1ccccc1CN(Cc1ccco1)S(=O)(=O)c1ccc(-n2cnnn2)c(OC)c1	–	–	–	–	–	53.5
COc1ccc(-c2nc(N)ncc2Oc2ccccc2Br)c(O)c1	–	–	–	–	–	44.5
CCc1ccccc1-n1c(SCC(=O)NC)nnc1-c1cccnc1	–	–	–	–	–	–
Cc1cc(C)n2c(SCC(=O)N3CCN(S(=O)(=O)c4ccc(Cl)cc4)CC3)nnc2n1	–	–	–	–	–	–
Clc1ccccc1CSc1nnc(-c2ccccn2)n1Cc1ccco1	–	·	–	–	·	–
COc1ccc(C2CC(c3c(O)cc(C)oc3=O)=NCCS2)c(OC)c1 (stereo not drawn)	–	–	–	65	–	–
Cc1c(-c2ccc(F)cc2)nc(N)c(C#N)c1-c1ccco1	–	–	–	29	–	–
Cc1c(-n2cc(C(=O)c3ccccc3O)cc(C#N)c2=O)c(=O)n(-c2ccccc2)n1C	–	–	325	–	–	–
CCN1CCN(C(=O)C2c3cc(OC)c(OC)cc3C(=O)N(C)C2c2ccc(SC)cc2)CC1 (stereo not drawn)	–	·	–	–	·	60
COc1ccc(/C=N\n2nnc3ccccc32)cc1	–	–	–	–	–	–
SMILES	HTR1E agonist	S1P3 agonist	5HT1a ag	5HT1E antag	S1P1 ag-PAM	5HT1a antag
Cc1ccc2[nH]c(-c3ccccc3)cc(=O)c2c1	–	–	–	70.0	–	–
O=C(NC1CCCCCC1)C1C2C=CC3(CN(Cc4cccnc4)C(=O)C13)O2 (stereo not drawn)	–	–	–	–	–	–
COc1cccc(-n2c(SCC(=O)Nc3cc(C)on3)nc3c([nH]c4ccccc43)c2=O)c1	–	–	–	32.3	–	–
Cc1ccc(C)c(N2CCN(C(c3ccncc3)c3nnnn3Cc3ccccc3)CC2)c1 (stereo not drawn)	36.5	–	–	–	–	–
O=C(OCc1cccs1)c1ccccc1NS(=O)(=O)c1ccc2c(c1)OCCO2	–	–	–	–	–	–
O=C(COC(=O)c1cnccn1)c1ccc2c(c1)CCCC2	–	·	–	–	·	–
Cc1ccc(-c2cnc(N)n2C)cc1C	38	–	–	–	–	–
Cc1ccc(C(=O)Nc2nc(COc3ccccc3)cs2)s1	–	–	–	–	98	–
